According to ChEMBL document CHEMBL4219021, “Discovery of a Small-Molecule Degrader of Bromodomain and Extra-Terminal (BET) Proteins with Picomolar Cellular Potencies and Capable of Achieving Tumor Regression” (J Med Chem, 2018):
Activity calls are given as the source filed them. No cut-off for these calls is given here.

Legend:
RS4-11 = experiment: Cytotoxicity against human RS4:11 cells assessed as cell growth inhibition after 4 days by WST-8 assay; type: functional, cell-based; conditions: RS4-11, 96 h
MOLM-13 = experiment: Cytotoxicity against human MOLM13 cells assessed as cell growth inhibition after 4 days by WST-8 assay; type: functional, cell-based; conditions: MOLM-13, 96 h
[1] = target: T1, Protein cereblon/Bromodomain-containing protein 3/Cullin-4A (Homo sapiens) (UniProt Q15059+Q96SW2+Q13619); experiment: Induction of cereblon/cullin 4A-mediated BRD3 degradation in human RS4:11 cells after 3 hrs by Western blot method; type: cell-based
T1 sequence (Q13619 whole entry, looked up): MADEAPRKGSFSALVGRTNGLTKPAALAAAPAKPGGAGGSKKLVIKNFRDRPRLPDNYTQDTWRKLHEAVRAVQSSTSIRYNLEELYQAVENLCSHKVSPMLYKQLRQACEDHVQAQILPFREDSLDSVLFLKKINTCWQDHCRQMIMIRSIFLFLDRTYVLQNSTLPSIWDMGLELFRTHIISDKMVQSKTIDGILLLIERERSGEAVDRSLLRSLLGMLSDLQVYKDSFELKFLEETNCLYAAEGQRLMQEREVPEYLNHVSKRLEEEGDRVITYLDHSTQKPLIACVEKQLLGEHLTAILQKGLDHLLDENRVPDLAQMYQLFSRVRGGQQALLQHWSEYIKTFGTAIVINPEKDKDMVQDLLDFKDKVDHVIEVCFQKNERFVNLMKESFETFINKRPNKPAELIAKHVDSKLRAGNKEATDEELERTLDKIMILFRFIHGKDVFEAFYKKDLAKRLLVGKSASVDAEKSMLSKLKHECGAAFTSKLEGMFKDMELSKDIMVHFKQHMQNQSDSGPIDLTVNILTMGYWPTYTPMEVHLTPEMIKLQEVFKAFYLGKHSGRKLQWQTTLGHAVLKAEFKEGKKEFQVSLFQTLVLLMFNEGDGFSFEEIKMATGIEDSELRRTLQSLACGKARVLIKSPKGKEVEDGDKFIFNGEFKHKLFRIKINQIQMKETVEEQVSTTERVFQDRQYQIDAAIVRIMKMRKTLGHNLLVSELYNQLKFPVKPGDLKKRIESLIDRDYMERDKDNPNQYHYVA
T1 sequence (Q15059 whole entry, looked up): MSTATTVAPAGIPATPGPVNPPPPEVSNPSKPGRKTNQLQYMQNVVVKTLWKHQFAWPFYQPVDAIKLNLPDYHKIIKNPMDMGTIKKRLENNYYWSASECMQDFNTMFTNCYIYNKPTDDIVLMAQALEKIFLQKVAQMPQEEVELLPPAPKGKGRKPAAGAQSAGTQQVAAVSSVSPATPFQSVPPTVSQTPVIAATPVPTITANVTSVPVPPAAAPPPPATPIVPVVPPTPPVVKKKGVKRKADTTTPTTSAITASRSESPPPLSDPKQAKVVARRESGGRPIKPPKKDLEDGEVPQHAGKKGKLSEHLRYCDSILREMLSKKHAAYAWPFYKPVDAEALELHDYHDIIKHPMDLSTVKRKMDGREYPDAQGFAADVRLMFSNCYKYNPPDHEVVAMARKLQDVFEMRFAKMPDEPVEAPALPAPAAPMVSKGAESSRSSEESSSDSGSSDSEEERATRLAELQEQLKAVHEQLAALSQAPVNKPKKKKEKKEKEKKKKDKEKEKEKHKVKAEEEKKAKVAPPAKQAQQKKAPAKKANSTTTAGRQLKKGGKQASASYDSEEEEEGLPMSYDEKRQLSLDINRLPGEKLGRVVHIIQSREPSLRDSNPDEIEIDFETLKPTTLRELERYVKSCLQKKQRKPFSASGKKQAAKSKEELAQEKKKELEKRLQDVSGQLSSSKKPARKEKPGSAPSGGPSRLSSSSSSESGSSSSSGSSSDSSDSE
T1 sequence (Q96SW2 whole entry, looked up): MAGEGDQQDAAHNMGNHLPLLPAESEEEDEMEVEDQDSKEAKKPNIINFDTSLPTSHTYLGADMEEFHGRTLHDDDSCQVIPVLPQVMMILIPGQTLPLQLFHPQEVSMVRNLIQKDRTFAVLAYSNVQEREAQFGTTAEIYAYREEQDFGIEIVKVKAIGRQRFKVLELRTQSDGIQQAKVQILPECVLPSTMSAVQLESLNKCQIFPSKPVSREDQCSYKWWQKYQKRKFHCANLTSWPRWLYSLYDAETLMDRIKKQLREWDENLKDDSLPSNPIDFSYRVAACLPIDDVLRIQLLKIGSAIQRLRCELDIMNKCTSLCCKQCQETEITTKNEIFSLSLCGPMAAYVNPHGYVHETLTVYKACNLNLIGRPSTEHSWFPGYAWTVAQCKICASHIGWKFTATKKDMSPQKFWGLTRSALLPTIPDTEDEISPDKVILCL
In short: (§1)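 RS4;11 cells (2 × 10⁶/well) treated for 3 h at the indicated concentrations. Lysed in RIPA with protease inhibitors and immunoblotted for BRD2, BRD3 and BRD4 with specific antibodies.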

[2] = target: T2, Protein cereblon/Bromodomain-containing protein 4/Cullin-4A (Homo sapiens) (UniProt O60885+Q96SW2+Q13619); experiment: Induction of cereblon/cullin 4A-mediated BRD4 degradation in human RS4:11 cells after 3 hrs by Western blot method; type: cell-based
In short: (§2)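 Western blot of RS4;11 cells (2 × 10⁶ cells/well) in RPMI 1640 with 10% FBS, 37 °C, 5% CO₂, used within three months of thawing. Compound exposure was 3 h or 24 h at the indicated concentrations. Cells were lysed in RIPA with protease inhibitors, and BRD2, BRD3 and BRD4 were detected with specific antibodies, with GAPDH as loading control.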

[3] = target: T3, Protein cereblon/Bromodomain-containing protein 2/Cullin-4A (Homo sapiens) (UniProt P25440+Q96SW2+Q13619); experiment: Induction of cereblon/cullin 4A-mediated BRD2 degradation in human RS4:11 cells after 3 hrs by Western blot method; type: cell-based; in short: as §1
T3 sequence (P25440 whole entry, looked up): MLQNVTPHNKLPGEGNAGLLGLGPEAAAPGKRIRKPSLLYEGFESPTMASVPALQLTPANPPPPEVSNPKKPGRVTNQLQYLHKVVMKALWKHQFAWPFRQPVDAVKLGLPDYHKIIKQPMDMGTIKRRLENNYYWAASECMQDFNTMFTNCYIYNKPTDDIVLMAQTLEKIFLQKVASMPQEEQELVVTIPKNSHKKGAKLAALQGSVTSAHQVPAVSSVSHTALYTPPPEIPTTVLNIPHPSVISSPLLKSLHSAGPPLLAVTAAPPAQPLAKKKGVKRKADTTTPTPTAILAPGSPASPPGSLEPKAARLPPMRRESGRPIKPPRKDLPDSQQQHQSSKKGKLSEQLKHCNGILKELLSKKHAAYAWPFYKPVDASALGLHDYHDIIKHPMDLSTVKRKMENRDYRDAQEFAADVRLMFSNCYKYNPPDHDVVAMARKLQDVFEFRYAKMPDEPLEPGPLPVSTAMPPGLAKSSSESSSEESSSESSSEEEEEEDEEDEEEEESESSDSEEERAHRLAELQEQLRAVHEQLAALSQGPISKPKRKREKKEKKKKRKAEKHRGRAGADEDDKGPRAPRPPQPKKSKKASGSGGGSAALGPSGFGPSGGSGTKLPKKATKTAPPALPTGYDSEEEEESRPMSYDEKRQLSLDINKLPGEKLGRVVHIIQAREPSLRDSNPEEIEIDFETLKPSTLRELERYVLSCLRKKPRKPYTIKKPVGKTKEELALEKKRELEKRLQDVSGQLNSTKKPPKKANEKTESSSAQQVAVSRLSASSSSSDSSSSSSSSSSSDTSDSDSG
T3 sequence (Q13619 whole entry, looked up): as the sequence (Q13619 whole entry, looked up) above
T3 sequence (Q96SW2 whole entry, looked up): as the sequence (Q96SW2 whole entry, looked up) above

[4] = target: T3, Protein cereblon/Bromodomain-containing protein 2/Cullin-4A (Homo sapiens); experiment: Induction of cereblon/cullin 4A-mediated BRD2 degradation in human RS4:11 cells at 3 to 10 nM after 3 hrs by Western blot method; type: cell-based; in short: as §1
[5] = target: T2, Protein cereblon/Bromodomain-containing protein 4/Cullin-4A (Homo sapiens); experiment: Induction of cereblon/cullin 4A-mediated BRD4 degradation in human RS4:11 cells at 3 to 10 nM after 3 hrs by Western blot method; type: cell-based; in short: as §2
[6] = target: T1, Protein cereblon/Bromodomain-containing protein 3/Cullin-4A (Homo sapiens); experiment: Induction of cereblon/cullin 4A-mediated BRD3 degradation in human RS4:11 cells at 3 to 10 nM after 3 hrs by Western blot method; type: cell-based; in short: as §2
[7] = target: T1, Protein cereblon/Bromodomain-containing protein 3/Cullin-4A (Homo sapiens); experiment: Induction of cereblon/cullin 4A-mediated BRD3 degradation in human MOLM13 cells after 3 hrs by Western blot method; type: cell-based
[8] = target: T3, Protein cereblon/Bromodomain-containing protein 2/Cullin-4A (Homo sapiens); experiment: Induction of cereblon/cullin 4A-mediated BRD2 degradation in human MOLM13 cells after 3 hrs by Western blot method; type: cell-based
[9] = target: T2, Protein cereblon/Bromodomain-containing protein 4/Cullin-4A (Homo sapiens); experiment: Induction of cereblon/cullin 4A-mediated BRD4 degradation in human MOLM13 cells after 3 hrs by Western blot method; type: cell-based

Row | Compound | IC50 (RS4-11) [nM] | IC50 (MOLM-13) [nM] | further results
1 | CCn1nc(C2CC2)cc1Nc1nc(C(=O)NCCOCCCc2cccc3c2CN(C2CCC(=O)NC2=O)C3=O)nc2[nH]c3cc(-c4c(C)noc4C)c(OC)cc3c12 (configuration not stated) | 0.9 | 5.4 | 
2 | CCn1nc(C2CC2)cc1Nc1nc(C(=O)NCCCNc2cccc3c2C(=O)N(C2CCC(=O)NC2=O)C3=O)nc2[nH]c3cc(-c4c(C)noc4C)c(OC)cc3c12 (configuration not stated) | 2.4 | 9.5 | 
3 | CCn1nc(C2CC2)cc1Nc1nc(C(=O)NCCOCCCc2cccc3c2C(=O)N(C2CCC(=O)NC2=O)C3=O)nc2[nH]c3cc(-c4c(C)noc4C)c(OC)cc3c12 (configuration not stated) | 0.42 | 5.9 | 
4 | CCn1nc(C2CC2)cc1Nc1nc(C(=O)NCCCCc2cccc3c2CN(C2CCC(=O)NC2=O)C3=O)nc2[nH]c3cc(-c4c(C)noc4C)c(OC)cc3c12 (configuration not stated) | 0.98 | 13.7 | Activity [1]: Dose-dependent effect; Activity [2]: Dose-dependent effect; Activity [3]: Dose-dependent effect
5 | COc1cc2c(cc1-c1c(C)noc1C)[nH]c1nc(C(=O)NCCCCCc3cccc4c3CN(C3CCC(=O)NC3=O)C4=O)ncc12 (configuration not stated) | > 1000 | > 1000 | 
6 | CCn1nc(C2CC2)cc1Nc1nc(C(=O)NCCCCNC(=O)COc2cccc3c2C(=O)N(C2CCC(=O)NC2=O)C3=O)nc2[nH]c3cc(-c4c(C)noc4C)c(OC)cc3c12 (configuration not stated) | 4.3 | 45.5 | Activity [4]: Active; Activity [5]: Active; Activity [6]: Active
7 | CCn1nc(C2CC2)cc1Nc1nc(C(=O)NCCCCCCCNc2cccc3c2C(=O)N(C2CCC(=O)NC2=O)C3=O)nc2[nH]c3cc(-c4c(C)noc4C)c(OC)cc3c12 (configuration not stated) | 0.2 | 1.2 | Activity [7]: Active; Activity [8]: Active; Activity [9]: Active
8 | CCn1nc(C2CC2)cc1Nc1nc(C(=O)NCCCCCNc2cccc3c2C(=O)N(C2CCC(=O)NC2=O)C3=O)nc2[nH]c3cc(-c4c(C)noc4C)c(OC)cc3c12 (configuration not stated) | 0.14 | 2.1 | Activity [7]: Active; Activity [8]: Active; Activity [9]: Active
9 | CCn1nc(C2CC2)cc1Nc1nc(C(=O)NCCNc2cccc3c2C(=O)N(C2CCC(=O)NC2=O)C3=O)nc2[nH]c3cc(-c4c(C)noc4C)c(OC)cc3c12 (configuration not stated) | 4.8 | 68.7 | 
10 | CCn1nc(C2CC2)cc1Nc1nc(C(=O)NCCCCCCCOc2cccc3c2C(=O)N(C2CCC(=O)NC2=O)C3=O)nc2[nH]c3cc(-c4c(C)noc4C)c(OC)cc3c12 (configuration not stated) | 0.48 | 3.9 | 
11 | CCn1nc(C2CC2)cc1Nc1nc(C(=O)NCCCc2cccc3c2CN(C2CCC(=O)NC2=O)C3=O)nc2[nH]c3cc(-c4c(C)noc4C)c(OC)cc3c12 (configuration not stated) | 9.6 | 72.3 | Activity [1]: Dose-dependent effect; Activity [2]: Dose-dependent effect; Activity [3]: Dose-dependent effect
